Assay results: ChEMBL document CHEMBL1806443, “Novel imidazo[4,5-b]pyridine and triaza-benzo[c]fluorene derivatives: synthesis, antiproliferative activity and DNA binding studies” (Eur J Med Chem, 2011)
Calls of active or inactive are those of the source. The rule behind the calls is not given here.

Tests used:
SW-620 [1] = experiment: Cell cycle arrest in human SW620 cells assessed as accumulation at G2/M phase at 10 uM after 24 hrs by propidium iodide staining based flow cytometeric analysis (reference value: 22.3 +/- 2.9%); assay type: functional
SK-BR-3 = experiment: Antiproliferative activity against human SKBR3 cells after 72 hrs by MTT assay; assay type: functional, cell-based; settings: Homo sapiens, SK-BR-3, 72 h
Outline: (§1)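 Monolayer cells in DMEM with 10% FBS, 2 mM L-glutamine, penicillin and streptomycin at 37 °C, 5% CO2. Seeded at 3000-6000 cells/well by doubling time on day 0. Five 10-fold dilutions (0.01–100 µM) were added and incubated 72 h. MTT read-out, converted to percentage growth. IC50 by linear regression between bracketing concentrations. Quadruplicate points, three independent experiments, ANOVA/Tukey p<0.05.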

MIA PaCa-2 [2] = experiment: Cell cycle arrest in human MIAPaCa2 cells assessed as accumulation at G1 phase at 1 uM after 24 hrs by propidium iodide staining based flow cytometeric analysis (reference value: 51.2 +/- 2.7%); assay type: functional
MIA PaCa-2 [3] = experiment: Cell cycle arrest in human MIAPaCa2 cells assessed as accumulation at G2/M phase at 1 uM after 24 hrs by propidium iodide staining based flow cytometeric analysis (reference value: 19.5 +/- 3.9%); assay type: functional
MIA PaCa-2 [4] = experiment: Cytostatic activity against human MIAPaCa2 cells at 1 to 10 uM after 72 hrs by MTT assay; assay type: functional, cell-based
Outline: (§2)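 Monolayers in DMEM with 10% FBS, 2 mM L-glutamine, penicillin and streptomycin (37 °C, 5% CO2) were seeded at 3000–6000 cells/well on day 0. Five 10-fold dilutions (0.01–100 µM) were added, followed by 72-h incubation and MTT read-out. Absorbances were converted to percentage growth by the NIH formulae. Each point was run in quadruplicate in three experiments; ANOVA with Tukey test.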

SW-620 [5] = experiment: Cell cycle arrest in human SW620 cells assessed as accumulation at G1 phase at 5 uM after 24 hrs by propidium iodide staining based flow cytometeric analysis (reference value: 29.3 +/- 1.5%); assay type: functional
MIA PaCa-2 [6] = experiment: Cell cycle arrest in human MIAPaCa2 cells assessed as accumulation at G2/M phase at 5 uM after 48 hrs by propidium iodide staining based flow cytometeric analysis (reference value: 14.3 +/- 1.8%); assay type: functional
SW-620 [7] = experiment: Cell cycle arrest in human SW620 cells assessed as accumulation at G2/M phase at 10 uM after 48 hrs by propidium iodide staining based flow cytometeric analysis (reference value: 16.1 +/- 0.9%); assay type: functional
MIA PaCa-2 [8] = experiment: Cell cycle arrest in human MIAPaCa2 cells assessed as accumulation at G2/M phase at 1 uM after 48 hrs by propidium iodide staining based flow cytometeric analysis (reference value: 14.3 +/- 1.8%); assay type: functional
SW-620 [9] = experiment: Induction of apoptosis in human SW620 cells assessed as morphological changes after 24 to 48 hrs by microscopic analysis; assay type: functional, cell-based
Outline: (§3)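 Cells were seeded at 3 × 10^4 per well and exposed 24 h later to 1, 5 or 10 µM for 24 and 48 h. Apoptotic morphology (cell shrinkage, chromatin condensation) was scored by inverted light microscopy at 200× magnification.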

SW-620 [10] = experiment: Cell cycle arrest in human SW620 cells assessed as accumulation at subG1 phase at 10 uM after 48 hrs by propidium iodide staining based flow cytometeric analysis (reference value: 29.1 +/- 1.1%); assay type: functional
Outline: (§4)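 Cells seeded at 3 × 10^4 per well and treated 24 h later with 1, 5 or 10 µM for 24 and 48 h. Adherent and floating cells were pooled, washed in PBS and fixed in 70% ethanol. They were then stained with propidium iodide 10 µg/mL plus RNase A 0.2 µg/mL. Flow cytometry counted 10000 events; each point was run in triplicate; significance was taken at p < 0.05.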

WI-38 [11] = experiment: Antiproliferative activity against human WI38 cells after 72 hrs by MTT assay; assay type: cell-based; settings: Homo sapiens, WI-38, 72 h; outline: as §1
MIA PaCa-2 [12] = experiment: Antiproliferative activity against human MIAPaCa2 cells after 72 hrs by MTT assay; assay type: functional, cell-based; settings: Homo sapiens, MIA PaCa-2, 72 h; outline: as §1
WI-38 [13] = experiment: Cytostatic activity against human WI38 cells at 1 to 10 uM after 72 hrs by MTT assay; assay type: ADME, cell-based; settings: wi-38, 72 h; outline: as §2
MIA PaCa-2 [14] = experiment: Cell cycle arrest in human MIAPaCa2 cells assessed as accumulation at S phase at 10 uM after 48 hrs by propidium iodide staining based flow cytometeric analysis (reference value: 20.5 +/- 0.2%); assay type: functional
SW-620 [15] = experiment: Cell cycle arrest in human SW620 cells assessed as accumulation at G1 phase at 1 uM after 24 hrs by propidium iodide staining based flow cytometeric analysis (reference value: 29.3 +/- 1.5%); assay type: functional
MIA PaCa-2 [16] = experiment: Cell cycle arrest in human MIAPaCa2 cells assessed as accumulation at G1 phase at 10 uM after 48 hrs by propidium iodide staining based flow cytometeric analysis (reference value: 65.2 +/- 1.9%); assay type: functional
SW-620 [17] = experiment: Cell cycle arrest in human SW620 cells assessed as accumulation at S phase at 1 uM after 24 hrs by propidium iodide staining based flow cytometeric analysis (reference value: 48.4 +/- 1.4%); assay type: functional
MIA PaCa-2 [18] = experiment: Cell cycle arrest in human MIAPaCa2 cells assessed as accumulation at subG1 phase at 1 uM after 48 hrs by propidium iodide staining based flow cytometeric analysis (reference value: 46.8 +/- 0.7%); assay type: functional
HEp-2 = experiment: Antiproliferative activity against human Hep2 cells at 0.1 to 10 uM after 72 hrs by MTT assay; assay type: functional, cell-based; outline: as §1
SW-620 [19] = experiment: Induction of apoptosis in human SW620 cells assessed as morphological change at 5 to 10 uM after 24 to 48 hrs by microscopic analysis; assay type: functional, cell-based; outline: as §3
MIA PaCa-2 [20] = experiment: Cell cycle arrest in human MIAPaCa2 cells assessed as accumulation at subG1 phase at 5 uM after 48 hrs by propidium iodide staining based flow cytometeric analysis (reference value: 46.8 +/- 0.7%); assay type: functional
MIA PaCa-2 [21] = experiment: Cell cycle arrest in human MIAPaCa2 cells assessed as accumulation at S phase at 5 uM after 24 hrs by propidium iodide staining based flow cytometeric analysis (reference value: 29.2 +/- 4.2%); assay type: functional
SW-620 [22] = experiment: Cell cycle arrest in human SW620 cells assessed as accumulation at subG1 phase at 10 uM after 24 hrs by propidium iodide staining based flow cytometeric analysis (reference value: 18 +/- 1%); assay type: functional; outline: as §4
Nucleic Acid = experiment: Binding affinity to calf thymus DNA assessed as appearance of weak, negative induced CD band at 337 nm wavelength by circular dichroism spectroscopy; assay type: nucleic-acid assay; settings: Bos taurus
Outline: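 CD spectra of ct-DNA (1.0 × 10^-5 mol dm^-3, as phosphate) titrated with compound at 25 °C. Sodium cacodylate buffer pH 7.0, I = 0.05 mol dm^-3, 1 cm quartz cuvette. DNA band (~274–275 nm) and induced bands above 300 nm followed versus r = [compound]/[ct-DNA].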

SW-620 [23] = experiment: Cell cycle arrest in human SW620 cells assessed as accumulation at G1 phase at 10 uM after 24 hrs by propidium iodide staining based flow cytometeric analysis (reference value: 29.3 +/- 1.5%); assay type: functional

Cl.c1cnc2nc3ccc4ccc(C5=NCCN5)cc4n3c2c1
Activity (SW-620 [1]): 19.2% | IC50 (SK-BR-3): 2.2 µM | Activity (MIA PaCa-2 [2]): 41.6% | Activity (MIA PaCa-2 [3]): 21.3% | Activity (MIA PaCa-2 [4]): Active | Activity (SW-620 [5]): 86.1% | Activity (MIA PaCa-2 [6]): 20.8% | Activity (SW-620 [7]): 18.2% | Activity (MIA PaCa-2 [8]): 23% | Activity (SW-620 [9]): Dose-dependent effect | Activity (SW-620 [10]): 40.6% | IC50 (WI-38 [11]): 1.77 µM | IC50 (MIA PaCa-2 [12]): 0.74 µM | Activity (WI-38 [13]): Toxic | Activity (MIA PaCa-2 [14]): 56.9% | Activity (SW-620 [15]): 54.3% | Activity (MIA PaCa-2 [16]): 26.1% | Activity (SW-620 [17]): 27.2% | Activity (MIA PaCa-2 [18]): 33.8% | Activity (HEp-2): Active | Activity (SW-620 [19]): Active | Activity (MIA PaCa-2 [20]): 56.6% | Activity (MIA PaCa-2 [21]): 59.3% | Activity (SW-620 [22]): 20.1% | Activity (Nucleic Acid): Active | Activity (SW-620 [23]): 33.7%
